Legend:
[1] = biological target: CBFβ-SMMHC binding to the RUNX1 Runt domain; assay: FRET assay of CBFβ-SMMHC binding to RUNX1 Runt domain; conditions: read-out: FRET IC50; 10 nM Cerulean-Runt domain and 10 nM Venus-CBFβ-SMMHC
Method in brief: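 FRET binding assay with 10 nM Cerulean-RUNX1 Runt domain and 10 nM Venus-CBFβ-SMMHC titrated with test compound. Read-out is the emission intensity ratio at 525/474 nm. Untagged CBFβ (100 and 1000 nM) served as a dissociation reference. IC50 was fitted from the mean and SD of three independent measurements.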

[2] = Stability in liver microsomes; type: in vitro ADME
[3] = test system: primary human inv(16) AML samples; assay: Colony-forming units, primary inv; type: cell-based
Method in brief: (§1)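 Colony-forming unit assays on CD34+ purified primary human cells treated with the test compound at set concentrations (5 and 10 μM cited for inv(16) samples): inv(16) AML, normal-karyotype AML, or cord blood. Colonies are expressed as percent of DMSO vehicle control. Assays were run in triplicate, with SD; significance by unpaired t-test.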

[4] = biological target: RUNX1, endogenous in ME-1 cells (human (endogenous in ME-1)) (UniProt Q01196); assay: co-IP
RUNX1, endogenous in ME-1 cells (human (endogenous in ME-1)), sequence (Q01196 whole entry): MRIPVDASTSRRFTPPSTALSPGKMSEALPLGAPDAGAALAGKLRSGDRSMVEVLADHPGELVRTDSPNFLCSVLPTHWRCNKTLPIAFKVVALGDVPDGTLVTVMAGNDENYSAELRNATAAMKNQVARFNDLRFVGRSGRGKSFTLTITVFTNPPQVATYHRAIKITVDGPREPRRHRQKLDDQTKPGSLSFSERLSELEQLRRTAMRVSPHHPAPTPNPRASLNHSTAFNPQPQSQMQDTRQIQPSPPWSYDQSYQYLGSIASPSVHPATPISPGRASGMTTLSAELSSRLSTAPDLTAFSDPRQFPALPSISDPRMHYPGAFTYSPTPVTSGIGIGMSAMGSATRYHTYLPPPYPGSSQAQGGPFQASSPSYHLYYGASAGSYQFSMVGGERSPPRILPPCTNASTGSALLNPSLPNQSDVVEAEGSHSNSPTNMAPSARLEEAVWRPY

CBFβ-RUNX1 binding = assay: Coimmunoprecipitation of CBFβ-RUNX1 in ME-1 cells; type: cell-based, human; conditions: 1 μM
Method in brief: (§2)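 ME-1 cells treated with 1 μM test compound for 3 and 6 hours. RUNX1 association with CBFβ and with CBFβ-SMMHC was assessed by coimmunoprecipitation, and binding was quantified from three experiments.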

CBFβ-SMMHC = assay: Isothermal titration calorimetry; type: binding; conditions: read-out: dissociation constant (KD), ITC
CBFβ-SMMHC, sequence (Q13951 1-165 limits assumed): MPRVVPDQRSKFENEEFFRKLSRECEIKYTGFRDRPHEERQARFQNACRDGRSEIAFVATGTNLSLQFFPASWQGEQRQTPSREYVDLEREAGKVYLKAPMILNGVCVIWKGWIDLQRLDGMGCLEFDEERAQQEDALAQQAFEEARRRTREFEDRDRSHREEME

[5] = test system: expression of RUNX3, CSF1R, and CEBPA; assay: qRT-PCR expression of RUNX1 target genes, ME-1 cells; type: cell-based, human; conditions: 6 or 12 hours
Method in brief: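 qRT-PCR of RUNX3, CSF1R, CEBPA and control gene PIN1 in ME-1 and U937 cells treated with 1 μM test compound for 6 and 12 hours. Expression is normalized to the DMSO control group. Data are means of triplicate experiments with SD; significance by unpaired t-test.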

[6] = test system: primary human inv(16) AML samples; assay: Viability; type: cell-based; conditions: 48 hours, 5 and 10 μM
Method in brief: (§3)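 Primary human AML cells treated with test compound at set concentrations for 48 hours, and viability read by annexin V/7AAD relative to DMSO vehicle. Inv(16) material comprised four CD34+ purified samples; normal-karyotype AML samples were used as given. Each sample was the average of duplicate treatments, with mean and SD across samples.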

[7] = test system: normal human bone marrow cells; assay: MTT assay, normal human bone marrow cells; type: cell-based; conditions: read-out: IC50 in normal human bone marrow cells, 48 hours
Method in brief: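 Normal human bone marrow cells treated with a dose range of test compound for 48 hours and assessed by MTT conversion. Values are normalized to the DMSO-treated group. Each point is the mean of triplicate experiments, with SD.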

ME-1 cells = assay: Annexin V and 7AAD viability staining, ME-1; type: cell-based, human; conditions: read-out: ME-1 cell growth IC50, 48 hours
Method in brief: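 ME-1 inv(16) cells exposed to the test compound across a dose range for 48 hours, then scored by annexin V and 7AAD viability staining. Values are normalized to the DMSO-treated group. Each point is the mean of triplicate experiments, with SD.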

[8] = test system: primary human AML samples with normal karyotype; assay: Viability; type: cell-based; conditions: 48 hours
Method in brief: as §3

[9] = test system: RUNX1, CBFβ, and CBFβ-SMMHC; assay: Protein stability of RUNX1, CBFβ and CBFβ-SMMHC; type: cell-based
[10] = test system: RUNX1 occupancy at RUNX3, CSF1R, and CEBPA promoters; assay: Chromatin immunoprecipitation of RUNX1 occupancy, ME-1 cells; type: cell-based, human; conditions: 6 hours
Method in brief: (§4)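 Chromatin immunoprecipitation of RUNX1 at the RUNX3, CSF1R and CEBPA loci in ME-1 and U937 cells treated with 1 μM test compound for 6 hours. Occupancy is expressed as fold enrichment relative to DMSO-treated cells. Data are means of triplicate experiments with SD; significance by unpaired t-test.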

[11] = test system: Cbfb+/MYH11:Ras+/G12D leukemic cells; assay: inv; type: in vivo, mouse; conditions: 200 mg/kg of body weight per day for 10 days, days 5 to 15 posttransplantation
Method in brief: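 Mice (n = 11 per group) were transplanted with 2 × 10^3 Cbfb+/MYH11;Ras+/G12D leukemic cells. After 5 days for engraftment, they received DMSO vehicle or 200 mg/kg/day test compound for 10 days (days 5–15 post-transplant). Disease latency was followed by Kaplan-Meier survival.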

CD34+ cord blood cells = assay: Colony-forming units, CD34+ cord blood cells; type: cell-based, human
Method in brief: as §1

[12] = test system: primary human AML samples with normal karyotype; assay: Colony-forming units, normal karyotype AML samples; type: cell-based
Method in brief: as §1

[13] = Toxicity after 7 days of administration; type: in vivo
[14] = test system: RUNX1 occupancy at RUNX3, CSF1R, and CEBPA promoters; assay: Chromatin immunoprecipitation of RUNX1 occupancy, U937 cells; type: cell-based, human; conditions: inv(16)-negative U937 cells, 1 μM
Method in brief: as §4

[15] = Pharmacokinetics in mouse plasma; type: in vivo
[16] = test system: 11 human leukemia cell lines; assay: Panel of 11 human leukemia cell lines; type: cell-based
CBFβ-SMMHC-RUNX1 binding = assay: Coimmunoprecipitation of CBFβ-SMMHC-RUNX1 in ME-1 cells; type: cell-based, human; conditions: 1 μM, 6 hours
Method in brief: as §2

Runt domain = assay: 15N-1H HSQC / STD NMR binding to Runt domain
CBFβ = assay: 15N-1H HSQC / STD NMR binding to CBFβ; conditions: upon addition of compound

Compound: FC(F)(F)Oc1ccc2nc(-c3ccccn3)[nH]c2c1 [AI-10-47]
- IC50 [1]: 2000 ± 30 nM
- stability in liver microsomes [2]: reduced the metabolic liability
- change in CFUs of inv(16) AML cells [3]: no change

Compound: CBFβ-SMMHC, endogenous in ME-1 cells
- percent dissociation with AI-10-49 (1 μM, 6 hours) [4]: 90%

Compound: AI-10-49
- effect on CBFβ-RUNX1 association (CBFβ-RUNX1 binding): only a modest effect
- Kd (CBFβ-SMMHC): 168 nM
- expression of RUNX3, CSF1R, and CEBPA ([5]; 1 μM): increased expression
- expression of control gene PIN1 [5]: no effect
- viability of inv(16) patient cells [6]: reduced
- IC50 [7]: > 25000 nM
- IC50 (ME-1 cells): 600 nM
- viability of normal karyotype AML samples [8]: not affected
- stability of RUNX1, CBFβ, and CBFβ-SMMHC [9]: not affected
- RUNX1 occupancy at CEBPA promoter ([10]; 1 μM, relative to DMSO): 8 fold
- RUNX1 occupancy at CSF1R promoter ([10]; 1 μM, relative to DMSO): 2.2 fold
- RUNX1 occupancy at RUNX3 promoter ([10]; 1 μM, relative to DMSO): 8 fold
- RUNX1 occupancy at control loci [10]: no enrichment was observed
- median latency (survival) [11]: 61 days
- change in CFUs of CD34+ cord blood cells (CD34+ cord blood cells): no change
- IC50 [1]: 260 ± 10 nM
- change in CFUs of AML cells with normal karyotype [12]: no change
- toxicity [13]: no evidence of toxicity
- RUNX1 occupancy increase in U937 cells [14]: Neither
- half-life (t½) [15]: 6.33 h
- sensitivity of leukemia cell line panel [16]: ME-1 cells were the only cell line highly sensitive
- dissociation of RUNX1 from CBFβ-SMMHC (CBFβ-SMMHC-RUNX1 binding): 90%
- inhibition of CFUs of inv(16) AML cells ([3]; 5 μM): 40%
- inhibition of CFUs of inv(16) AML cells ([3]; 10 μM): 60%

Compound: COc1ccc2nc(-c3ccccn3)[nH]c2c1 [AI-4-57]
- interaction with Runt domain by NMR (Runt domain): No interaction was observed
- IC50 [1]: 22000 ± 8000 nM
- half-life (t½) [15]: 0.617 h
- chemical shift changes in HSQC spectrum of CBFβ (CBFβ): chemical shift perturbations
